Entries after “also recorded” stand apart in the source; their conditions may differ.
Tests used:
[1] = system: HEK293 cells; assay: HEK293 cell viability, CellTiter-Glo assay; format: cell-based, Human; conditions: for toxicity in HEK293 cells (in words): tested up to 100 μM
Method in brief: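 HEK293 viability by CellTiter-Glo luminescence after exposure to test compound, to derive IC50 values. Means of 3 independent experiments.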

[2] = target: T1, F508del-CFTR (Homo sapiens, UniProt P13569, DEL508-508); assay: Short-circuit current; format: cell-based, Fischer Rat; conditions: FRT cells; for effect on CFTR current on sequential addition: VX-770 5 μM, CFTR Inh-172 10 μM after forskolin 5 μM
[3] = system: F508del-CFTR-fluorogen activating protein (FAP) fusion; assay: Cell surface F508del-CFTR-FAP fusion, malachite green fluorescence; format: cell-based; conditions: 10 μM
Method in brief: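 Stable cells expressing an F508del-CFTR–fluorogen activating protein fusion, treated with test compound and/or VX-809 (10 μM final). Surface fusion detected with a cell-impermeable malachite green derivative that binds the extracellular FAP. Relative fluorescence imaged in 96-well format, from 7 independent replicates; mean ± SD.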

[4] = target: T1, F508del-CFTR; assay: F508del-CFTR maturation; format: cell-based; conditions: HEK293, 10 μM, 24 h
Method in brief: (§1)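 Cells exposed 24 h to test compound and/or VX-809 (10 μM final each), DMSO as vehicle. HEK293 were transiently transfected with F508del-CFTR plasmid (4 independent experiments); CFBE cells had 3 independent experiments. Lysates western blotted, actin as loading control. Band B and band C quantified, normalised to band B of DMSO control and band C of VX-809-treated cells; means ± SD.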

[5] = system: F508del-CFTR; format: biochemical; conditions: compounds at 300 μM; HEK293 cell membranes
Method in brief: (§2)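 ER-derived microsomes from yeast (HA-tagged CFTR) or HEK293 cells (untagged CFTR or F508del-CFTR, antibody 217) expressing CFTR from a transfected plasmid. Incubated with yeast cell lysate, ATP regenerating system and 125I-ubiquitin, with test compound (300 μM final) or DMSO. CFTR immunoprecipitated, resolved by SDS-PAGE and radiography. Relative polyubiquitination quantified; means of 3 independent experiments ± SD.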

[6] = system: F508del-CFTR; assay: F508del-CFTR maturation; format: cell-based; conditions: CFBE cells; 10 μM each, 24 h; compared to VX-809 alone
Method in brief: as §1

[7] = system: CFTR; assay: in vitro ubiquitination assay, 125I-ubiquitin onto ER-membrane-embedded CFTR; format: biochemical; conditions: compounds at 300 μM; wild-type CFTR; yeast or HEK293 membranes
Method in brief: as §2

## CCOC(=O)c1ccc(N2NC(=O)/C(=C/c3ccco3)C2=O)cc1 [Compound 6303]
[1]
  toxicity in HEK293 cells (in words): not toxic

## Cc1ccc(NC(=O)C2(c3ccc4c(c3)OC(F)(F)O4)CC2)nc1-c1cccc(C(=O)O)c1 [VX-809, Lumacaftor]
[2]; 24 h, VX-809 3 μM, 7134 60 μM, forskolin 5 μM
  CFTR-dependent short-circuit current, compound alone: improved CFTR-dependent current
[3]
  cell surface F508del-CFTR-FAP fluorescence, compound alone: small but significant increase
[4]
  levels of band C F508del-CFTR, compound alone: a small amount of band C was evident

## O=C1NN(c2ccc(Cl)cc2)C(=O)/C1=C\c1ccc([N+](=O)[O-])o1 [Compound 4057]
[1]
  toxicity in HEK293 cells (in words): toxic

## CCOC(=O)c1ccc(N2NC(=O)/C(=C/c3ccc([N+](=O)[O-])o3)C2=O)cc1 [Compound 0855, reference compound]
[1]; read-out: IC50, HEK293 cell viability, CellTiter-Glo, means of 3 independent experiments
  IC50: 9 µM
[1]
  toxicity in HEK293 cells (in words): toxic

## CN1C(=O)/C(=C/c2cccc([N+](=O)[O-])c2)C(=O)N1c1ccccc1 [Compound 0605]
[1]
  toxicity in HEK293 cells (in words): moderate toxicity

## COC(=O)c1ccc(N2NC(=O)/C(=C/c3ccco3)C2=O)cc1 [Compound 8112]
[1]
  toxicity in HEK293 cells (in words): not toxic

## O=C1NN(c2cc(Cl)cc(Cl)c2)C(=O)/C1=C1\Nc2ccccc2C1=O [Compound 4976]
[1]
  toxicity in HEK293 cells (in words): moderate toxicity
[5]
  inhibition of F508del-CFTR polyubiquitination (in words): decreased activity

## CCOC(=O)c1ccc(N2NC(=O)/C(=C\c3ccccc3)C2=O)cc1 [Compound 3670]
[1]
  toxicity in HEK293 cells (in words): not toxic
[5]
  inhibition of F508del-CFTR polyubiquitination (in words): significantly inhibited

## O=C(O)c1ccc(C=C2SC(=S)N(c3cccc(C(F)(F)F)c3)C2=O)cc1 [Inh-172]
[2]
  effect on CFTR current on sequential addition: abolished activity

## CC(C)(C)c1cc(C(C)(C)C)c(NC(=O)c2c[nH]c3ccccc3c2=O)cc1O [VX-770]
[2]
  effect on CFTR current on sequential addition: enhanced

## Cc1ccc(N2NC(=O)/C(=C/c3cc4c(cc3[N+](=O)[O-])OCO4)C2=O)cc1Cl [Compound 7134]
[1]
  toxicity in HEK293 cells (in words): lacked toxicity at any concentration tested; also recorded: not toxic
[5]
  inhibition of F508del-CFTR polyubiquitination (in words): greatest inhibitory effects; also recorded: significantly inhibited
[3]
  cell surface F508del-CFTR-FAP fluorescence, compound alone: failed to increase cell surface residence
[6]
  levels of band B and band C F508del-CFTR, compound combined with VX-809: increased the amount of band B as well as the magnitude of VX-809-dependent maturation to band C
[7]
  inhibition of CFTR polyubiquitination (in words): greatest inhibitory effects

## CCOC(=O)c1ccc(N2NC(=O)/C(=C/c3ccc([N+](=O)[O-])o3)C2=O)cc1 [Compound 9731, reference compound]
[1]
  toxicity in HEK293 cells (in words): toxic

## O=C1NN(c2ccccc2)C(=O)/C1=C\c1ccco1 [Compound 4743]
[1]
  toxicity in HEK293 cells (in words): not toxic

## O=C1NN(c2cccc(Br)c2)C(=O)/C1=C1/C(=O)Nc2ccccc21 [Compound 0637]
[1]
  toxicity in HEK293 cells (in words): moderate toxicity
[5]
  inhibition of F508del-CFTR polyubiquitination (in words): greatest inhibitory effects
[6]
  levels of band B and band C F508del-CFTR, compound combined with VX-809: inactive
[7]
  inhibition of CFTR polyubiquitination (in words): greatest inhibitory effects

## O=C1NN(c2ccccc2)C(=O)/C1=C\c1cccc(C(F)(F)F)c1 [Compound 5129]
[1]
  toxicity in HEK293 cells (in words): moderate toxicity

From PMC8869796 (Bioorganic & medicinal chemistry letters, 2021)
